Assay results published in ChEMBL document CHEMBL4177764 (J Med Chem, 2018).
Activity calls are given as the source filed them. The rule behind the calls is not given here.

Assays:
[1] = biological target: Tyrosine-protein kinase Fer (Homo sapiens) (UniProt P16591); test: Induction of FER degradation in human Kelly cells at 10 to 160 nM after 16 hrs by immunoblot method; format: cell-based
[2] = biological target: T1, Aurora kinase A (Homo sapiens) (UniProt O14965); test: Induction of aurora A degradation in human KARPAS299 cells at 250 nM after 16 hrs in presence of proteasome inhibitor carfilzomib by immunoblot method; format: cell-based
T1 sequence (whole entry): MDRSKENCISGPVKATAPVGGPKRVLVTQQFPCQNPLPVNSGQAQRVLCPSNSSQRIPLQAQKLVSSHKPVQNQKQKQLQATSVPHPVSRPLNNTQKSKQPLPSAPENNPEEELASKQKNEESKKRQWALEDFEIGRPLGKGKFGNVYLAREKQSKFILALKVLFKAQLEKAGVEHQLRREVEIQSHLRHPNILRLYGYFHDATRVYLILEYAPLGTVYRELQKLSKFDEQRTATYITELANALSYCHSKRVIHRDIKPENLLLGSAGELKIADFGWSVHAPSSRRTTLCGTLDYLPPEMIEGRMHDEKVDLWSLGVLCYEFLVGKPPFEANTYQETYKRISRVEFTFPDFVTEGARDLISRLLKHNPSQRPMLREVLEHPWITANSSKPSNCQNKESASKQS

KARPAS-299 = test: Antiproliferative activity against human KARPAS299 cells after 72 hrs by CellTiter-Glo luminescent cell viability assay; format: functional, cell-based
[3] = biological target: T2, ALK tyrosine kinase receptor (Homo sapiens, UniProt Q9UM73); test: Induction of ALK degradation in human NCI-H3122 cells at 250 nM after 16 hrs in presence of ALK inhibitor TAE684 by immunoblot method; format: cell-based
Target sequence in this assay (Q9UM73 19-1620 limits assumed): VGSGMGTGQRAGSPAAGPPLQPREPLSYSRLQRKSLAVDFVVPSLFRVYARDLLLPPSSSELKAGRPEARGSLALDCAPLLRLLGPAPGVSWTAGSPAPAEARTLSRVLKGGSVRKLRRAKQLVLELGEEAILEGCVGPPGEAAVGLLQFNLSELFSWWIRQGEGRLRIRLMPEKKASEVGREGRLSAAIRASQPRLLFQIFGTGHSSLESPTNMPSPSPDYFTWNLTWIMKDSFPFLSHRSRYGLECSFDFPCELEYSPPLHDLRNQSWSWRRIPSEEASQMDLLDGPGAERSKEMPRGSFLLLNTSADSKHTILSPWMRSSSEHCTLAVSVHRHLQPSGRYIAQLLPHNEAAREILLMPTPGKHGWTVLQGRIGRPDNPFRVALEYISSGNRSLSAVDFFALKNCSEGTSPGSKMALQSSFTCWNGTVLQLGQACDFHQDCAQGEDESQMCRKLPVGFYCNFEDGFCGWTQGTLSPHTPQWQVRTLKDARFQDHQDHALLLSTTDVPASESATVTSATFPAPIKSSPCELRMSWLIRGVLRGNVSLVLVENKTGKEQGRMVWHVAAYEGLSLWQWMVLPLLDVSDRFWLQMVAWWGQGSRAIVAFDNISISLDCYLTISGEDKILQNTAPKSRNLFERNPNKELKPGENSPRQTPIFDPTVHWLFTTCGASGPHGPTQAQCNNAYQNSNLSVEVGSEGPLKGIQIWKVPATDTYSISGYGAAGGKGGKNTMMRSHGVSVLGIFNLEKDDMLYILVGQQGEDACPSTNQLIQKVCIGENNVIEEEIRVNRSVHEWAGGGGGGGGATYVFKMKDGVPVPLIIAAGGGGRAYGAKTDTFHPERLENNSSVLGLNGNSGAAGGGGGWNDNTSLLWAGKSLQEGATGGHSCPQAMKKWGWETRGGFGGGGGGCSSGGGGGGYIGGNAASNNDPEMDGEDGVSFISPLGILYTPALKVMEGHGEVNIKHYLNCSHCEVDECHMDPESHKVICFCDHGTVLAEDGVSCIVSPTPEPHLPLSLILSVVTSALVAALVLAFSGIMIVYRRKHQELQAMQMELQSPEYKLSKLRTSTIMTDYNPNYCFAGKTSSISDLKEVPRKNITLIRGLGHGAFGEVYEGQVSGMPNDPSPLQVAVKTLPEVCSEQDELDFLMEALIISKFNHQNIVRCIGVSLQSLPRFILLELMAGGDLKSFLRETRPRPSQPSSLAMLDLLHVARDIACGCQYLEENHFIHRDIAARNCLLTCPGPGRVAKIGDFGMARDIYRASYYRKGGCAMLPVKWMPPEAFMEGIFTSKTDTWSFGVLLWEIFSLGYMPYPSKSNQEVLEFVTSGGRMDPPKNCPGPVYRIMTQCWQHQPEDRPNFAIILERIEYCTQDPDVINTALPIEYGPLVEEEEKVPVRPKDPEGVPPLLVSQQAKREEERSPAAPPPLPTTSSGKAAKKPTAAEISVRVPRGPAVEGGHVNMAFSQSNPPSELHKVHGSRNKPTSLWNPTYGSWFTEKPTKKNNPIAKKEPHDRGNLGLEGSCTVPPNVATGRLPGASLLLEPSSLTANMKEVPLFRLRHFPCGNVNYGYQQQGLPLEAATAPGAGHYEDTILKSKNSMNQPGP

[4] = biological target: T1, Aurora kinase A (Homo sapiens); test: Induction of aurora A degradation in human Kelly cells at 100 nM after 16 hrs in presence of […] inhibitor MLN4924 by immunoblot method; format: cell-based
Method in brief: (§1)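 Cells were pre-treated for 2 h with DMSO, carfilzomib, MLN4924 or pomalidomide, then treated with compound for 16 h, with immunoblot read-out. CHLA20 cells also received 125 nM tariquidar throughout.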

Homo sapiens [5] = species: Homo sapiens; test: Antiproliferative activity against human CHLA20 cells after 72 hrs in presence of ABCB1 inhibitor tariquidar by CellTiter-Glo luminescent cell viability assay; format: functional, cell-based
[6] = biological target: T2, ALK tyrosine kinase receptor; test: Induction of ALK degradation in human KARPAS299 cells after 16 hrs by immunoblot method; format: cell-based
Method in brief: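 H3122 and Karpas 299 cells were given a dose titration for 16 h. ALK and Aurora A were then read by immunoblot. DC50 was calculated from the titrations, two independent experiments.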

[7] = biological target: Focal adhesion kinase 1 (Homo sapiens) (UniProt Q05397); test: Induction of PTK2 degradation in human NCI-H3122 cells at 250 nM measured over 2 to 16 hrs by immunoblot method; format: cell-based
[8] = biological target: T2, ALK tyrosine kinase receptor; test: Induction of ALK degradation in human NCI-H3122 cells at 250 nM after 16 hrs in presence of proteasome inhibitor carfilzomib by immunoblot method; format: cell-based
Target sequence in this assay (Q9UM73 19-1620 limits assumed): as above

[9] = biological target: T2, ALK tyrosine kinase receptor; test: Induction of ALK degradation in human CHLA20 cells assessed as decrease in ALK phosphorylation at Y1507 at 50 to 250 nM after 16 hrs in presence of ABCB1 inhibitor tariquidar by immunoblot method; format: cell-based
Method in brief: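 CHLA20 neuroblastoma cells (ABCB1-high) were co-treated with 125 nM tariquidar throughout. They were dose-titrated for 16 hours and read by immunoblot.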
Target sequence in this assay (Q9UM73 19-1620 limits assumed): as above

[10] = biological target: T2, ALK tyrosine kinase receptor; test: Induction of ALK degradation in human CHLA20 cells at 100 nM after 16 hrs in presence of ABCB1 shRNA by immunoblot method; format: cell-based
Target sequence in this assay (Q9UM73 19-1620 limits assumed): as above

Homo sapiens [11] = species: Homo sapiens; test: Antiproliferative activity against human CHLA20 cells after 72 hrs in presence of ABCB1 shRNA by CellTiter-Glo luminescent cell viability assay; format: functional, cell-based
[12] = biological target: T1, Aurora kinase A (Homo sapiens); test: Induction of aurora A degradation in human CHLA20 cells at 100 nM after 16 hrs in presence of […] inhibitor MLN4924 and ABCB1 inhibitor tariquidar by immunoblot method; format: cell-based; method in brief: as §1
[13] = biological target: Focal adhesion kinase 1 (Homo sapiens) (UniProt Q05397); test: Induction of PTK2 degradation in human Kelly cells at 10 to 160 nM after 16 hrs by immunoblot method; format: cell-based
[14] = biological target: T2, ALK tyrosine kinase receptor; test: Induction of ALK degradation in human Kelly cells at 100 nM after 16 hrs in presence of ALK inhibitor LDK378 by immunoblot method; format: cell-based
Method in brief: (§2)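 Kelly cells were pre-treated for 2 h with DMSO, carfilzomib, MLN4924, pomalidomide, TAE684 or LDK378. Degrader treatment followed for 16 h, and ALK was read by immunoblot.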
Target sequence in this assay (Q9UM73 19-1620 limits assumed): as above

[15] = biological target: Tyrosine-protein kinase Fer (Homo sapiens) (UniProt P16591); test: Induction of FER degradation in human KARPAS299 cells at 0.01 to 1 uM after 16 hrs by immunoblot method; format: cell-based
SU-DHL-1 = test: Antiproliferative activity against human SU-DHL1 cells after 72 hrs by CellTiter-Glo luminescent cell viability assay; format: functional, cell-based
[16] = biological target: T1, Aurora kinase A (Homo sapiens); test: Induction of aurora A degradation in human NCI-H3122 cells at 250 nM after 16 hrs in presence of proteasome inhibitor carfilzomib by immunoblot method; format: cell-based
[17] = biological target: T1, Aurora kinase A (Homo sapiens); test: Induction of aurora A degradation in human NCI-H3122 cells at 250 nM after 16 hrs in presence of […] inhibitor MLN4924 by immunoblot method; format: cell-based
[18] = biological target: T2, ALK tyrosine kinase receptor; test: Induction of ALK degradation in human KARPAS299 cells at 250 nM after 16 hrs in presence of ALK inhibitor LDK378 by immunoblot method; format: cell-based
Target sequence in this assay (Q9UM73 19-1620 limits assumed): as above

[19] = biological target: T2, ALK tyrosine kinase receptor; test: Induction of ALK degradation in human KARPAS299 cells at 250 nM after 8 hrs by immunoblot method; format: cell-based
[20] = biological target: T2, ALK tyrosine kinase receptor; test: Induction of ALK degradation in human KARPAS299 cells at 250 nM after 16 hrs in presence of proteasome inhibitor carfilzomib by immunoblot method; format: cell-based
[21] = biological target: T2, ALK tyrosine kinase receptor; test: Induction of ALK degradation in human NCI-H3122 cells at 250 nM after 16 hrs in presence of pomalidomide by immunoblot method; format: cell-based
NCI-H3122 = test: Antiproliferative activity against human NCI-H3122 cells after 72 hrs by CellTiter-Glo luminescent cell viability assay; format: functional, cell-based
[22] = biological target: Focal adhesion kinase 1 (Homo sapiens) (UniProt Q05397); test: Induction of PTK2 degradation in human Kelly cells at 100 nM measured over 2 to 16 hrs by immunoblot method; format: cell-based
SH-SY5Y [23] = test: Antiproliferative activity against human SH-SY5Y cells after 72 hrs in presence of ABCB1 inhibitor tariquidar by CellTiter-Glo luminescent cell viability assay; format: functional, cell-based
[24] = biological target: T2, ALK tyrosine kinase receptor; test: Induction of ALK degradation in human CHLA20 cells at 100 nM after 16 hrs in presence of pomalidomide and ABCB1 inhibitor tariquidar by immunoblot method; format: cell-based
Method in brief: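 CHLA20 cells were kept with 125 nM tariquidar and pre-treated for 2 h with DMSO, carfilzomib, MLN4924, pomalidomide, TAE684 or LDK378. A 16 h degrader treatment followed, with immunoblot readout of ALK.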

[25] = biological target: T2, ALK tyrosine kinase receptor; test: Induction of ALK degradation in human Kelly cells at 100 nM after 16 hrs in presence of ALK inhibitor TAE684 by immunoblot method; format: cell-based; method in brief: as §2
SH-SY5Y [26] = test: Antiproliferative activity against human SH-SY5Y cells after 72 hrs by CellTiter-Glo luminescent cell viability assay; format: functional, cell-based
[27] = biological target: Focal adhesion kinase 1 (Homo sapiens) (UniProt Q05397); test: Induction of PTK2 degradation in human KARPAS299 cells at 0.01 to 1 uM after 16 hrs by immunoblot method; format: cell-based

Focal adhesion kinase 1 (Homo sapiens), sequence (Q05397 2-1052 limits assumed): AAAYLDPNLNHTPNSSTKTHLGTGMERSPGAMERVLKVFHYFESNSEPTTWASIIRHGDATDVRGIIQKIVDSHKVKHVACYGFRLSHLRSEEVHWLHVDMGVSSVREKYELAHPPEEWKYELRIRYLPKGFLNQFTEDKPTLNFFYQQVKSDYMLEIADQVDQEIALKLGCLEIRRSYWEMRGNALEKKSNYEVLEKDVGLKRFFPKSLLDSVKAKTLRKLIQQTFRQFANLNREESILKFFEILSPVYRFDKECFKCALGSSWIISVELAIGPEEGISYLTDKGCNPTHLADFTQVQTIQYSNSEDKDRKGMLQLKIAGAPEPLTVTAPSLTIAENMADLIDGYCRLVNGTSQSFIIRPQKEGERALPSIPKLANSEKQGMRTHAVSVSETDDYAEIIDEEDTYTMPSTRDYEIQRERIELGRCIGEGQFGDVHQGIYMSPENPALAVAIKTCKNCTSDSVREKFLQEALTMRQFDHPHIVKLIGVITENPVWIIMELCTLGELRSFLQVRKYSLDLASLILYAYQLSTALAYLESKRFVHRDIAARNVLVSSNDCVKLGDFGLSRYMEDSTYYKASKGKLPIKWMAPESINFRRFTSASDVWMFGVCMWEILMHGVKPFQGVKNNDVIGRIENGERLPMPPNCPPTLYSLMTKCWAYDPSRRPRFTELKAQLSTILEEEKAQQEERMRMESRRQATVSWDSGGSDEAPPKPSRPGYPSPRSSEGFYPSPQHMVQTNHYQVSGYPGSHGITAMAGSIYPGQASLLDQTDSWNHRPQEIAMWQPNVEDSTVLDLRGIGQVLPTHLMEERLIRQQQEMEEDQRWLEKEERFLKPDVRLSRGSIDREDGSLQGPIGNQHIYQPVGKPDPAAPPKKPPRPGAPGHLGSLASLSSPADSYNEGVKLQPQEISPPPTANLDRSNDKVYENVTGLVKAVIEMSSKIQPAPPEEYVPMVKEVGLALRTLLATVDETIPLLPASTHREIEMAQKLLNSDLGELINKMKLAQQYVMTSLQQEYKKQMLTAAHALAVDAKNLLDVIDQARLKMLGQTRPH
Tyrosine-protein kinase Fer (Homo sapiens), sequence (P16591 whole entry, looked up): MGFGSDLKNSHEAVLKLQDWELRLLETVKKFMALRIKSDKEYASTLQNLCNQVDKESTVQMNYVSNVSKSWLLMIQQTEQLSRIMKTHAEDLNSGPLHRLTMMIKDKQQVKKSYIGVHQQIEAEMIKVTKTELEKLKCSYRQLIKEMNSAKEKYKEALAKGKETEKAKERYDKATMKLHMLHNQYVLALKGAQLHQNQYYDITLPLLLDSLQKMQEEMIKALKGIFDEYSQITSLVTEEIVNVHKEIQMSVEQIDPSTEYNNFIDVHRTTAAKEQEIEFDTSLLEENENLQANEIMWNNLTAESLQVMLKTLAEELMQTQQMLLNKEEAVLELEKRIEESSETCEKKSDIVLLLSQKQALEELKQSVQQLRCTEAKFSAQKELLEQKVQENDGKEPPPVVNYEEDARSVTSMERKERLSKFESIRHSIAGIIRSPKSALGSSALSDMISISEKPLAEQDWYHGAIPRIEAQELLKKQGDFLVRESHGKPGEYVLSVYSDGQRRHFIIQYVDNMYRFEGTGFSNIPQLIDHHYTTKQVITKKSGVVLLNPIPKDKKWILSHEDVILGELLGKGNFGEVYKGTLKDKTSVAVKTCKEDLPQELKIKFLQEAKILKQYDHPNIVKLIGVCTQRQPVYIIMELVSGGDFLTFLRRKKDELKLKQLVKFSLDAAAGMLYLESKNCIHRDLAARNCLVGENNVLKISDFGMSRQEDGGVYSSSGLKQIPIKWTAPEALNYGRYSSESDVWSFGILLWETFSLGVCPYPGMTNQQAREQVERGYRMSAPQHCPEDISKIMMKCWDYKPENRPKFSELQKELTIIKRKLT

COc1cc(N2CCN(CCOCCOCCNC(=O)CNc3cccc4c3C(=O)N(C3CCC(=O)NC3=O)C4=O)CC2)ccc1Nc1ncc(Cl)c(Nc2ccccc2S(=O)(=O)C(C)C)n1 (stereo not given)
Activity [1]: Active
Activity [2]: inactive
Activity (KARPAS-299): Active
Activity [3]: inactive
Activity [4]: inactive
Activity (Homo sapiens [5]): Active
DC50 [6]: 180 nM
Activity [7]: Active
Activity [8]: inactive
Activity [9]: Active
Activity [10]: Active
Activity (Homo sapiens [11]): Active
Activity [12]: inactive
Activity [13]: Active
Activity [14]: inactive
Activity [15]: Active
Activity (SU-DHL-1): Active
Activity [16]: inactive
Activity [17]: inactive
Activity [18]: inactive
Activity [19]: Active
Activity [20]: inactive
Activity [21]: inactive
Activity (NCI-H3122): Active
Activity [22]: Active
Activity (SH-SY5Y [23]): Active
Activity [24]: inactive
Activity [25]: inactive
Activity (SH-SY5Y [26]): inactive
Activity [27]: Active

Cc1cc(Nc2ncc(Cl)c(Nc3ccccc3S(=O)(=O)C(C)C)n2)c(OC(C)C)cc1C1CCN(CCOCCOCCNC(=O)CNc2cccc3c2C(=O)N(C2CCC(=O)NC2=O)C3=O)CC1 (stereo not given)
Activity [1]: Active
Activity [2]: inactive
Activity (KARPAS-299): Active
Activity [3]: inactive
Activity [4]: inactive
Activity (Homo sapiens [5]): Active
DC50 [6]: 40 nM
Activity [7]: Active
Activity [8]: inactive
Activity [9]: Active
Activity [10]: Active
Activity (Homo sapiens [11]): Active
Activity [12]: inactive
Activity [13]: Active
Activity [14]: inactive
Activity [15]: Active
Activity (SU-DHL-1): Active
Activity [16]: inactive
Activity [17]: inactive
Activity [18]: inactive
Activity [19]: Active
Activity [20]: inactive
Activity [21]: inactive
Activity (NCI-H3122): Active
Activity [22]: Active
Activity (SH-SY5Y [23]): Active
Activity [24]: inactive
Activity [25]: inactive
Activity (SH-SY5Y [26]): inactive
Activity [27]: Active
